Test results published in PMC4172508 (Bioorganic & medicinal chemistry, 2014).

How the values were obtained:
H1299 cells [1] = assay: Cell viability, sulforhodamine B assay; assay type: cell-based; conditions: H1299, 3 days after treatment
Summary of the method: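 Sulforhodamine B assay on the lung cancer line. Cells were exposed to a range of test compound concentrations, and viability was read 3 days after treatment. DMSO-treated control cells were set to 100. Values are mean ± SD of quadruplicate wells.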

[2] = Stability of powder during storage; assay type: physicochemical; conditions: for stability of powder (remaining): 37°C; for time powder stable without detectable changes: non-evacuated container
Summary of the method: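 Powdered test compounds were stored at 4°C, room temperature (21°C) or 37°C. Aliquots were taken at time points and kept at −20°C. Each was dissolved in DMSO, diluted with 9 volumes of acetonitrile and analysed by C18 HPLC (acetonitrile/water gradient with 0.2% formic acid, UV 280 nm).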

[3] = Stability of stock solution; assay type: physicochemical; conditions: Solutol HS15 and ethyl alcohol
Summary of the method: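 Stock solution: 70 mg prodrug or 60 mg parent drug per ml of 75% (w/v) Solutol HS15 in ethanol (about 20% v/v ethanol). It was stored in capped brown glass tubes at room temperature or 4°C. At intervals, samples were diluted 100-fold in acetonitrile/water (4/1) for C18 HPLC with UV detection at 280 nm.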

[4] = Stability of injectable solution; assay type: physicochemical
[5] = Tissue distribution in nude mice bearing Calu3 xenograft tumors; assay type: in vivo; conditions: 24 h
Summary of the method: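 Nude mice (7–8 weeks) bearing subcutaneous Calu3 xenografts, one per group, received 60 mg/kg by tail vein in Solutol HS15/ethanol/0.9% NaCl. Mice were euthanised at 24 h. Liver, lungs, kidneys, spleen, small intestine and tumour were homogenised in methanol (50 mg/ml) on ice and mixed 1:1 with acetonitrile containing 0.2% formic acid and internal standard. Samples were centrifuged at 4°C and analysed by HPLC/MS.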

Balb/c mice = assay: Acute toxicity study; assay type: in vivo
liver functions = assay: Serum liver enzyme levels; assay type: in vivo; conditions: for serum liver enzyme activities: 25 mg/kd/day, each day for 8 days, blood 3 days after last treatment
liver = assay: Histopathological analysis on livers; assay type: in vivo; conditions: 150 mg/kg once, livers harvested 48 h after treatment
Summary of the method: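 Mice received a single 150 mg/kg dose of test compound. Livers were harvested at 48 h, sectioned and examined histologically, with two mice per group.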

H157 cells [6] = conditions: previous study ref 5; cited from earlier work
H460 cells [7] = conditions: previous study ref 5; cited from earlier work
Calu3 cells [8] = conditions: previous study ref 5; cited from earlier work
H1299 cells [9] = conditions: previous study ref 5; cited from earlier work
[10] = test system: human renal cancer cell line A498 xenograft; conditions: compared with oncrasin-60 (NSC-741909); cited from earlier work
[11] = test system: KRAS-mutant lung cancer cell line H157 xenografts; conditions: cited from earlier work
[12] = compared with oncrasin-60 (NSC-741909); cited from earlier work
[13] = especially in low-pH conditions; cited from earlier work
[14] = Release of NSC-743380 from esterified derivatives in PBS; assay type: physicochemical; conditions: PBS pH 7.4, 0.5 mg/ml, 37°C
Summary of the method: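 Test compound was made to 0.5 mg/ml in PBS pH 7.4 containing 12% DMSO and 18% acetonitrile (diluted from a DMSO/acetonitrile stock). It was held in a 37°C water bath for up to 24 h. Aliquots were taken at 0–24 h, frozen at −20°C, diluted 50-fold in acetonitrile and run on C18 HPLC (acetonitrile/water gradient, 0.2% formic acid, UV 280 nm). Data come from one of two experiments.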

H157 cells [15] = assay: Cell viability, sulforhodamine B assay; assay type: cell-based; conditions: H157, 3 days after treatment
Summary of the method: (§1)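 Human lung cancer cells were treated with a range of test-compound concentrations. Viability was read by sulforhodamine B assay 3 days after treatment. DMSO-treated control cells were set as 100. Values are mean ± SD of quadruplicate wells.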

H460 cells [16] = assay: Cell viability, sulforhodamine B assay; assay type: cell-based; conditions: H460, 3 days after treatment
Summary of the method: as §1

Calu3 cells [17] = assay: Cell viability, sulforhodamine B assay; assay type: cell-based, human; conditions: Calu3, 3 days after treatment
Summary of the method: as §1

[18] = animals treated with oncrasin-266, 60 mg/kg i.v.
[19] = 150 mg/kg i.p. daily for 3 days, 3 mice/group
[20] = 300 mg/kg i.p. on day 1 and day 2, 3 Balb/c mice/group
[21] = 150 mg/kg daily for 3 days, blood on day 6, surviving mice

OCc1cn(Cc2cccc(Cl)c2)c2ccccc12 [NSC-743380]
anticancer activity (cell viability) (H1299 cells [1]): resistant | stability of powder (remaining) ([2]; over 14 days): < 5% | time stable in stock solution ([3]; room temperature): at least 1 weeks | loss in injectable solution ([4]; 37°C, 7 h): more than 20% | change in injectable solution ([4]; room temperature, 7 h): little change | tissues in which NSC-743380 was detectable [5, 18]: liver, lungs, kidneys, and subcutaneous tumor tissue | tissues in which NSC-743380 was detected ([5]; mice treated with NSC-743380, 60 mg/kg i.v.): lungs, intestine, and subcutaneous tumor tissue | survival / death of mice (Balb/c mice; [19]): Two mice in the NSC-743380-treated group died on day 5 | survival / death of mice (Balb/c mice; [20]): All three mice injected with NSC-743380 died on day 3 | serum liver enzyme activities (liver functions): mostly in normal ranges | blood alanine transaminase (ALT) (liver functions; [21]): about 1936 Units/L | histopathological changes in liver (liver): liver cell damage (necrosis) was obvious | sensitivity of cells to NSC743380 therapy (H157 cells [6]): highly sensitive | sensitivity of cells to NSC743380 therapy (H460 cells [7]): highly sensitive | sensitivity of cells to NSC743380 therapy (Calu3 cells [8]): highly sensitive | sensitivity of cells to NSC743380 therapy (H1299 cells [9]): resistant | anticancer activity in xenograft tumor model [10]: more effective anticancer activity | in vivo tumor suppression [11]: significant in vivo tumor suppression | maximum tolerated dose / tolerability [12]: much better tolerated | behaviour in solutions with water [13]: tends to form dimers in solutions with water and loses activity

O=C(CC1CCCCC1)OCc1cn(Cc2cccc(Cl)c2)c2ccccc12 [oncrasin-266, [1-(3-chlorobenzyl)-1H-indol-3-yl]methyl 2-cyclohexylacetate]
time to complete the release of NSC-743380 [14]: about 6 hours | anticancer activity (cell viability) (H157 cells [15]): equivalent anticancer activity as NSC743380 | anticancer activity (cell viability) (H460 cells [16]): equivalent anticancer activity as NSC743380 | anticancer activity (cell viability) (Calu3 cells [17]): equivalent anticancer activity as NSC743380 | anticancer activity (cell viability) (H1299 cells [1]): resistant | time powder stable without detectable changes ([2]; 4°C): at least 90 days | stability of powder (remaining) ([2]; by day 90): < 5% | time powder stable without detectable changes ([2]; room temperature): at least 90 days | time stable in stock solution ([3]; 4°C): at least 4 weeks | time stable in stock solution ([3]; room temperature): at least 2 weeks | release of NSC-743380 from oncrasin-266 ([4]; injectable solution, 7 hours, 37°C): higher than 10% | oncrasin-266 hydrolyzed to release NSC-743380 ([4]; injectable solution, within 7 hours, room temperature): about 10% | oncrasin-266 detected in the liver [5, 18]: high concentration | survival / death of mice (Balb/c mice; [19]): none of the oncrasin-266-treated mice died | survival / death of mice (Balb/c mice; [20]): one died on day 4 and the remaining two survived for at least 2 weeks | tolerability in vivo (Balb/c mice; 150-300 mg/kg i.p., mice): better tolerated than NSC-743380 | serum liver enzyme activities (liver functions): mostly in normal ranges | blood alanine transaminase (ALT) (liver functions; [21]): about 115 Units/L | blood alkaline phosphatase (ALP) (liver functions; [21]): ~50 Units/L | histopathological changes in liver (liver): no obvious changes
